Reference: ChEMBL document CHEMBL1629440, “Synthesis and pharmacological properties of novel hydrophilic 5-HT4 receptor antagonists” (Bioorg Med Chem, 2010)

Tests used:
[1] = target: T1, 5-hydroxytryptamine receptor 4 (Homo sapiens, UniProt Q13639); experiment: Antagonistic activity at human 5HT4 receptor expressed in HEK293 cells assessed as inhibition of 5-HT stimulated ADCY activity after 20 mins; type: functional, cell-based
Summary of the method: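 Membranes from HEK293 cells stably expressing human 5-HT4(b) at low level (400 fmol/mg). Adenylyl cyclase activity was stimulated by 1 µM 5-HT with 21 antagonist concentrations, 0.1 mM [α-32P]ATP, 4 mM MgCl2, 1 mM IBMX, GTP and ATP-regenerating system, 32 °C, 20 min. [32P]cAMP was isolated on Dowex/alumina columns. IC50 was fitted by non-linear regression and Kb calculated using 5-HT EC50.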

[2] = Lipophilicity, log D of the compound in octanol buffer at pH 7.4; type: physicochemical
Summary of the method: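 Distribution between octanol and aqueous buffer at pH 7.4. Both phases were diluted and ligand concentration in each measured by HPLC. Not determined where micelles formed.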

[3] = target: T1, 5-hydroxytryptamine receptor 4; experiment: Displacement of [3H]GR113808 from human 5HT4 receptor expressed in HEK293 cells by liquid scintillation counting; type: cell-based
Summary of the method: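 Membranes from HEK293 line stably expressing human 5-HT4(b) at high level (5000 fmol/mg). Incubated with 0.3 nM [3H]GR113808 and 21 competitor concentrations in Tris-HCl pH 7.5, EDTA, EGTA, 2 mM MgCl2, ascorbate, 0.1% BSA, 100 µM GTP, room temperature 1 h. Filtered onto PEI-soaked filters, washed, scintillation counted. Ki derived from IC50 via Ki = IC50/(1+L/Kd).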

[4] = target: T1, 5-hydroxytryptamine receptor 4; experiment: Antagonistic activity at human 5HT4 receptor expressed in HEK293 cells; type: functional, cell-based
[5] = Half life in bovine plasma by HPLC; type: ADME, Bos taurus; conditions: cattle
Summary of the method: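 Ester incubated at 40 µM initial concentration in bovine plasma at 37 °C for up to 10 h. Aliquots were removed at intervals and H3PO4 added to release protein-bound drug. Parent ester and free-acid degradation product were quantified by HPLC, and half-life was calculated.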

[6] = Binding affinity to GABA receptor BDZ-site
D(4) dopamine receptor = D(4) dopamine receptor (Homo sapiens, UniProt P21917); experiment: Binding affinity to dopamine receptor D4
[7] = target: Sodium-dependent dopamine transporter (Homo sapiens, UniProt Q01959); experiment: Binding affinity to DAT
[8] = target: 5-hydroxytryptamine receptor 1E (Homo sapiens, UniProt P28566); experiment: Binding affinity to 5HT1E receptor
[9] = target: 5-hydroxytryptamine receptor 1B (Homo sapiens, UniProt P28222); experiment: Binding affinity to 5HT1B receptor
[10] = target: Delta-type opioid receptor (Homo sapiens, UniProt P41143); experiment: Binding affinity to opioid receptor DOR
[11] = target: Sigma non-opioid intracellular receptor 1 (Homo sapiens, UniProt Q99720); experiment: Binding affinity to opioid receptor Sigma1
[12] = target: Beta-1 adrenergic receptor (Homo sapiens, UniProt P08588); experiment: Binding affinity to beta1 adrenergic receptor
[13] = target: Alpha-1B adrenergic receptor (Homo sapiens, UniProt P35368); experiment: Binding affinity to Alpha-1B adrenergic receptor
[14] = Binding affinity to opioid receptor Sigma2
[15] = target: Beta-2 adrenergic receptor (Homo sapiens, UniProt P07550); experiment: Binding affinity to beta2 adrenergic receptor
[16] = Binding affinity to GABA-A receptor muscimol site
Mu-type opioid receptor = Mu-type opioid receptor (Homo sapiens, UniProt P35372); experiment: Binding affinity to opioid receptor MOR
Histamine H1 receptor = Histamine H1 receptor (Homo sapiens, UniProt P35367); experiment: Binding affinity to Histamine receptor H1
D(2) dopamine receptor = D(2) dopamine receptor (Homo sapiens, UniProt P14416); experiment: Binding affinity to dopamine receptor D2
[17] = target: 5-hydroxytryptamine receptor 6 (Homo sapiens, UniProt P50406); experiment: Binding affinity to 5HT6 receptor
[18] = target: Muscarinic acetylcholine receptor M1 (Homo sapiens, UniProt P11229); experiment: Binding affinity to muscarinic acetylcholine receptor M1
D(3) dopamine receptor = D(3) dopamine receptor (Homo sapiens, UniProt P35462); experiment: Binding affinity to dopamine receptor D3
Histamine H3 receptor = Histamine H3 receptor (Homo sapiens, UniProt Q9Y5N1); experiment: Binding affinity to Histamine receptor H3
[19] = target: Alpha-1A adrenergic receptor (Homo sapiens, UniProt P35348); experiment: Binding affinity to alpha1A adrenergic receptor
Histamine H4 receptor = Histamine H4 receptor (Homo sapiens, UniProt Q9H3N8); experiment: Binding affinity to Histamine receptor H4
[20] = target: Muscarinic acetylcholine receptor M3 (Homo sapiens, UniProt P20309); experiment: Binding affinity to muscarinic acetylcholine receptor M3
Histamine H2 receptor = Histamine H2 receptor (Homo sapiens, UniProt P25021); experiment: Binding affinity to Histamine receptor H2
[21] = target: Alpha-2A adrenergic receptor (Homo sapiens, UniProt P08913); experiment: Binding affinity to alpha2A adrenergic receptor
[22] = target: 5-hydroxytryptamine receptor 7 (Homo sapiens, UniProt P34969); experiment: Binding affinity to 5HT7 receptor
[23] = target: Beta-3 adrenergic receptor (Homo sapiens, UniProt P13945); experiment: Binding affinity to beta3 adrenergic receptor
D(1B) dopamine receptor = D(1B) dopamine receptor (Homo sapiens, UniProt P21918); experiment: Binding affinity to dopamine receptor D5
[24] = target: Sodium-dependent serotonin transporter (Homo sapiens, UniProt P31645); experiment: Binding affinity to SERT
[25] = target: Muscarinic acetylcholine receptor M2 (Homo sapiens, UniProt P08172); experiment: Binding affinity to muscarinic acetylcholine receptor M2
[26] = target: 5-hydroxytryptamine receptor 1D (Homo sapiens, UniProt P28221); experiment: Binding affinity to 5HT1D receptor
[27] = target: Alpha-1D adrenergic receptor (Homo sapiens, UniProt P25100); experiment: Binding affinity to Alpha-1D adrenergic receptor
[28] = target: 5-hydroxytryptamine receptor 3A (Homo sapiens, UniProt P46098); experiment: Binding affinity to 5HT3 receptor
[29] = target: 5-hydroxytryptamine receptor 2A (Homo sapiens, UniProt P28223); experiment: Binding affinity to 5HT2A receptor
[30] = target: 5-hydroxytryptamine receptor 2C (Homo sapiens, UniProt P28335); experiment: Binding affinity to 5HT2C receptor
[31] = target: 5-hydroxytryptamine receptor 2B (Homo sapiens, UniProt P41595); experiment: Binding affinity to 5HT2B receptor
D(1A) dopamine receptor = D(1A) dopamine receptor (Homo sapiens, UniProt P21728); experiment: Binding affinity to dopamine receptor D1
[32] = target: Muscarinic acetylcholine receptor M4 (Homo sapiens, UniProt P08173); experiment: Binding affinity to muscarinic acetylcholine receptor M4
[33] = target: 5-hydroxytryptamine receptor 5A (Homo sapiens, UniProt P47898); experiment: Binding affinity to 5HT5A receptor
[34] = target: Alpha-2B adrenergic receptor (Homo sapiens, UniProt P18089); experiment: Binding affinity to alpha2B adrenergic receptor
[35] = target: Kappa-type opioid receptor (Homo sapiens, UniProt P41145); experiment: Binding affinity to opioid receptor KOR
[36] = target: 5-hydroxytryptamine receptor 1A (Homo sapiens, UniProt P08908); experiment: Binding affinity to 5HT1A receptor
[37] = target: Muscarinic acetylcholine receptor M5 (Homo sapiens, UniProt P08912); experiment: Binding affinity to muscarinic acetylcholine receptor M5
[38] = target: Alpha-2C adrenergic receptor (Homo sapiens, UniProt P18825); experiment: Binding affinity to Alpha-2C adrenergic receptor

T1 sequence (Q13639 whole entry): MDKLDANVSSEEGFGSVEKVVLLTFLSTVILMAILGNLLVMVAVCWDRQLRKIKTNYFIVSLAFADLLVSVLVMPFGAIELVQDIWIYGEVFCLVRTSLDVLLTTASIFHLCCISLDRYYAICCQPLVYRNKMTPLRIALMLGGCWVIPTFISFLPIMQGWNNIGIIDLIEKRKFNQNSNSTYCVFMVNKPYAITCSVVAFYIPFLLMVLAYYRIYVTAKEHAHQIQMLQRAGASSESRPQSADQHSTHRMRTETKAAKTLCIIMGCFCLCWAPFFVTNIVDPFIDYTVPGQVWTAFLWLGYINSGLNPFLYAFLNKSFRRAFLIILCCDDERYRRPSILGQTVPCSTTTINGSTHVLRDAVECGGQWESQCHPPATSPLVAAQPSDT
Chain of Histamine H4 receptor (Q9H3N8 whole entry): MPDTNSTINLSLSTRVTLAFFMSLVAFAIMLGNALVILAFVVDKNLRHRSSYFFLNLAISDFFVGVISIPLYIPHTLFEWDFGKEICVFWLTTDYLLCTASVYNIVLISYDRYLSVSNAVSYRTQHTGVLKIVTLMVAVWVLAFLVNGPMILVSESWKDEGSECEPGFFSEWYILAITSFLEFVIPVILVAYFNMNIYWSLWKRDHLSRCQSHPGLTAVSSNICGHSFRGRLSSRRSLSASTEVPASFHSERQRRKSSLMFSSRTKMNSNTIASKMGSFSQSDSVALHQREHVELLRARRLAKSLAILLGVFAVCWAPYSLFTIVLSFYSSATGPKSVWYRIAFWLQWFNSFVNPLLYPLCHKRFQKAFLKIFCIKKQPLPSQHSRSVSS
Chain of Alpha-1A adrenergic receptor (P35348 whole entry): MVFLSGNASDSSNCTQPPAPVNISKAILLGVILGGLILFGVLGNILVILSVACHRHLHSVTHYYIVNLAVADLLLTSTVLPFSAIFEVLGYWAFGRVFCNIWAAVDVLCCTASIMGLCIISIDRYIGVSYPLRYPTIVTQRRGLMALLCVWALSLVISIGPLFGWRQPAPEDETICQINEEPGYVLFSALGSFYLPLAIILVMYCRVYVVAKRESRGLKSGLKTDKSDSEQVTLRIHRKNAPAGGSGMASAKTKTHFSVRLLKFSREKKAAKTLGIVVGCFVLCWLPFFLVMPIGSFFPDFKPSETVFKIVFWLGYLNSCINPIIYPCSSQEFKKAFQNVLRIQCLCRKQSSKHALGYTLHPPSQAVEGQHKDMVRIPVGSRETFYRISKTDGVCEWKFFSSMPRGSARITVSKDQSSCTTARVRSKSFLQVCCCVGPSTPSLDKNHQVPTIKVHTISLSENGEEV
Chain of Histamine H2 receptor (P25021 whole entry): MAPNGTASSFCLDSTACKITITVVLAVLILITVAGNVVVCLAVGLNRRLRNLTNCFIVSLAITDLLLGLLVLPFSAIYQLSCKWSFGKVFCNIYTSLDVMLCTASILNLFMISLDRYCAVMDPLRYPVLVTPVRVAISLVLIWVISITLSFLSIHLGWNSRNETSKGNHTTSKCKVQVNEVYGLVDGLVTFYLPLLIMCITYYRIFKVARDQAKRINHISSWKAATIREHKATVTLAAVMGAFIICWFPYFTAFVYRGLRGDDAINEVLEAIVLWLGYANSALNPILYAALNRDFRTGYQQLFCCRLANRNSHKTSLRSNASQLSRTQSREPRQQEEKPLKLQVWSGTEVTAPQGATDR
Chain of 5-hydroxytryptamine receptor 5A (P47898 whole entry): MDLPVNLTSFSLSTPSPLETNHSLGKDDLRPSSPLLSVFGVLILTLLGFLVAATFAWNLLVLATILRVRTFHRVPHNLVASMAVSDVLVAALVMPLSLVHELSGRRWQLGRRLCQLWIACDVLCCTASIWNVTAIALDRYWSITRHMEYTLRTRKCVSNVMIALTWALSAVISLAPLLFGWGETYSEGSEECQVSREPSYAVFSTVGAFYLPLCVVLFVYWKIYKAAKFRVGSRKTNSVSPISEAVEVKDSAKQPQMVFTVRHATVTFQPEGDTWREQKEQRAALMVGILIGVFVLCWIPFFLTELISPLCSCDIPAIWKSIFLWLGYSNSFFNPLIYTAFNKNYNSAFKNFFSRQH
Chain of D(3) dopamine receptor (P35462 whole entry): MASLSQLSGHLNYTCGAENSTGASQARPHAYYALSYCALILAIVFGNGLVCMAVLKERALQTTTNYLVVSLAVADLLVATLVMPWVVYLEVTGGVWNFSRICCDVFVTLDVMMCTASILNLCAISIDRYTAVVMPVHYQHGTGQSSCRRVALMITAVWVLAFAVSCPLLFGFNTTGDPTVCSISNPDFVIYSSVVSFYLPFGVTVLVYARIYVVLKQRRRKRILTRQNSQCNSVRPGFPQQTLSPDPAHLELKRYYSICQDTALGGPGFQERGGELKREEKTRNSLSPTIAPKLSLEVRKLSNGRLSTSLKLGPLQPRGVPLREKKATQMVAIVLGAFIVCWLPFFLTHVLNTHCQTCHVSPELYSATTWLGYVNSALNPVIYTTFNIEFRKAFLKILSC
Chain of 5-hydroxytryptamine receptor 2A (P28223 whole entry): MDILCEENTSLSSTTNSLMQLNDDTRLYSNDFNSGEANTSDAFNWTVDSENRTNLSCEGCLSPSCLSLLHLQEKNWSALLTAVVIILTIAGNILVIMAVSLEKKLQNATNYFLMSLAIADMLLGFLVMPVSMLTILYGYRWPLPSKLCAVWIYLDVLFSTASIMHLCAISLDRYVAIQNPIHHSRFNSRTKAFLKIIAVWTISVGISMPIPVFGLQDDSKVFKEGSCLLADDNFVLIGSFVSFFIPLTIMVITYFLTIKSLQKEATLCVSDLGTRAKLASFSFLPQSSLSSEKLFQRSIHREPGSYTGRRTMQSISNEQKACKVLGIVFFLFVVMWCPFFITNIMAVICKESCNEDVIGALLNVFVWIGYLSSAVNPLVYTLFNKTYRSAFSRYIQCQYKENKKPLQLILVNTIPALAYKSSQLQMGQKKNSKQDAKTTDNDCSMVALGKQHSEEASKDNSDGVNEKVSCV
Chain of Alpha-1B adrenergic receptor (P35368 whole entry): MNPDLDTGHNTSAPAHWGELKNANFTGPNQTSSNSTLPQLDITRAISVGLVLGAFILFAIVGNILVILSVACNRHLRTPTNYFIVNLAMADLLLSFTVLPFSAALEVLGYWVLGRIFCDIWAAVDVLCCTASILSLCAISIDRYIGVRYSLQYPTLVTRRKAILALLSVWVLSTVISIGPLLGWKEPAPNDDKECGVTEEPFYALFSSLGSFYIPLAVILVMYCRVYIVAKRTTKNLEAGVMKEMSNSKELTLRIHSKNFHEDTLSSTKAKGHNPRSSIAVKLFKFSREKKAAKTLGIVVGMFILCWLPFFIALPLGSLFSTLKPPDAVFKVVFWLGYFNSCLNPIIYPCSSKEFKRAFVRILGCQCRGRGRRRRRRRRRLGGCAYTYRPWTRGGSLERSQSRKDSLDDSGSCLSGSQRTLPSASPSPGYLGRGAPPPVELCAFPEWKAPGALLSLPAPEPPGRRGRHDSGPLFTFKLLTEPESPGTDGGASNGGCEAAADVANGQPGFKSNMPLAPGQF
Chain of Muscarinic acetylcholine receptor M3 (P20309 whole entry): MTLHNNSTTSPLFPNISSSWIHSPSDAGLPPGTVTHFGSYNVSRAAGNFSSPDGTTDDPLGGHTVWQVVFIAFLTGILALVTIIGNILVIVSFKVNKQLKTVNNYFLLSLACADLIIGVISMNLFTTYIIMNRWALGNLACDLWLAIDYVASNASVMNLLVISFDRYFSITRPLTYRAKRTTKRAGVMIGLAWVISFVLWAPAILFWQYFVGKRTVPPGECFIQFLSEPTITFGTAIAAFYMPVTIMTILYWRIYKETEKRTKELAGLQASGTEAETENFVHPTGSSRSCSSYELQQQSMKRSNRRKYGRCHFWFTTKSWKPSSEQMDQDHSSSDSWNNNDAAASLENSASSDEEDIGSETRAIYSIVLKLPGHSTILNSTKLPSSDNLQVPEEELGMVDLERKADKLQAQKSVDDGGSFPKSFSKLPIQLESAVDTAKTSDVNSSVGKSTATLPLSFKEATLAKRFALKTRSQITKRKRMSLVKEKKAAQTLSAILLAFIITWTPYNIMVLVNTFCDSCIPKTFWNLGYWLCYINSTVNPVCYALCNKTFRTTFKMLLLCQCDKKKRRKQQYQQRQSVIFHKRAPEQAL
Chain of 5-hydroxytryptamine receptor 7 (P34969 whole entry): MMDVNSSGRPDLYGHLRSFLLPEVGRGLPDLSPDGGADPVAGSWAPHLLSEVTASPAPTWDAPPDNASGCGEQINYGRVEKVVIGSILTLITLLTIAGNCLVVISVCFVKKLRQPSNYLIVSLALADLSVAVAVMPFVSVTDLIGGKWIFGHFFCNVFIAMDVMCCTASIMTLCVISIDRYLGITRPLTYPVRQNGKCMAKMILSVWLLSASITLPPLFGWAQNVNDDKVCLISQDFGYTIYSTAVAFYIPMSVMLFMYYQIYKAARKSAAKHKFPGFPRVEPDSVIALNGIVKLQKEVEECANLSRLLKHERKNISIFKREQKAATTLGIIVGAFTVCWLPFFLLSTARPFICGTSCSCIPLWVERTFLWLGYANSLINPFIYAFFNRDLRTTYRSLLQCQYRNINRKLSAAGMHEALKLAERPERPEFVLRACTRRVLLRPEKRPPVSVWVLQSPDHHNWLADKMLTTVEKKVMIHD
Chain of D(1A) dopamine receptor (P21728 whole entry): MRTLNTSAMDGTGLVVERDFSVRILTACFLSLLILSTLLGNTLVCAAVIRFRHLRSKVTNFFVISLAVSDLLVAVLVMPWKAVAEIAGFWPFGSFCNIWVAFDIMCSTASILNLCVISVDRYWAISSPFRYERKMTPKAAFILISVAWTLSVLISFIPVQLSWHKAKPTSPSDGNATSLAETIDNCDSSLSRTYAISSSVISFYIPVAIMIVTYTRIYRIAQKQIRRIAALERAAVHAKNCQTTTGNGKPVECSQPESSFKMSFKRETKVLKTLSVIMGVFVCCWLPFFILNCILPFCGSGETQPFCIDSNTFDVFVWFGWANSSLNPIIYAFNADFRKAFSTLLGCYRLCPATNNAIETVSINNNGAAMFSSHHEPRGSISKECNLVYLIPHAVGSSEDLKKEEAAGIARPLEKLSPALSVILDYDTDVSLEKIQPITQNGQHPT

**Q.** With O=C(O)CCCN1CCC(CNC(=O)c2c3n(c4ccccc24)CCCO3)CC1 as the molecule, how does the pKb [1] read?
**A.** 7.96

**Q.** What about the logD [2] of the same molecule?
**A.** -1.2

**Q.** And the Ki [3]?
**A.** 2000 pM

**Q.** Which results are given for O=C(O)CCCCCCCCCCCN1CCC(CNC(=O)c2c3n(c4ccccc24)CCCO3)CC1?
**A.** pKb [1]: 8.97; Ki [3]: 2450 pM

**Q.** Which pKb [1] does the source give for COC(=O)CCCCCCCCCN1CCC(CNC(=O)c2c3n(c4ccccc24)CCCO3)CC1 here?
**A.** 9.33

**Q.** And the Ki [3]?
**A.** 195 pM

**Q.** Which pKb [1] does the source give for CC(C)(C)C(=O)OCOC(=O)c1ccc(CN2CCC(CNC(=O)c3c4n(c5ccccc35)CCCO4)CC2)cc1 here?
**A.** 9.07

**Q.** What about the logD [2] of the same molecule?
**A.** 2.3

**Q.** And the Ki [3]?
**A.** 339 pM

**Q.** Which results are given for O=C(O)CCCCN1CCC(CNC(=O)c2c3n(c4ccccc24)CCCO3)CC1?
**A.** pKb [1]: 8.1; logD [2]: -1.3; Ki [3]: 2040 pM

**Q.** Which pKb [1] does the source give for O=C(CCCCN1CCC(CNC(=O)c2c3n(c4ccccc24)CCCO3)CC1)OCc1ccccc1 here?
**A.** 10.2

**Q.** What about the Ki [3] of the same molecule?
**A.** 1.45 pM

**Q.** Which results are given for O=C(O)CCCN1CCC(CNC(=O)c2c[nH]c3ccccc23)CC1?
**A.** pKb [1]: 4.62; Ki [4]: 3.63 µM

**Q.** For CC(C)(C)OC(=O)CN1CCC(CNC(=O)c2c3n(c4ccccc24)CCCO3)CC1, which pKb [1] is on record?
**A.** 9.01

**Q.** What about the Ki [3] of the same molecule?
**A.** 759 pM

**Q.** What does the source list for CCCCN1CCC(CNC(=O)c2c3n(c4ccccc24)CCCO3)CC1 [PIBOSEROD]?
**A.** pKb [1]: 9.26; logD [2]: 2.2; Ki [3]: 52.5 pM

**Q.** With CCOC(=O)CCCN1CCC(CNC(=O)c2c3n(c4ccccc24)CCCO3)CC1 as the molecule, how does the pKb [1] read?
**A.** 9.43

**Q.** What about the Ki [3] of the same molecule?
**A.** 102 pM

**Q.** What about the half-life [5] of the same molecule?
**A.** 30 min

**Q.** For COC(=O)CCCCCN1CCC(CNC(=O)c2c3n(c4ccccc24)CCCO3)CC1, which pKi [6] is on record?
**A.** < 5

**Q.** What about the Ki (D(4) dopamine receptor) of the same molecule?
**A.** > 10 µM

**Q.** What about the Ki [7] of the same molecule?
**A.** > 10 µM

**Q.** And the Ki [8]?
**A.** > 10 µM

**Q.** And the Ki [9]?
**A.** > 10 µM

**Q.** And the Ki [10]?
**A.** > 10 µM

**Q.** What about the Ki [11] of the same molecule?
**A.** 0.398 µM

**Q.** And the pKb [1]?
**A.** 9.13

**Q.** And the Ki [12]?
**A.** > 10 µM

**Q.** And the Ki [13]?
**A.** > 10 µM

**Q.** What about the pKi [14] of the same molecule?
**A.** < 5

**Q.** What about the Ki [15] of the same molecule?
**A.** > 10 µM

**Q.** What about the pKi [16] of the same molecule?
**A.** < 5

**Q.** And the Ki (Mu-type opioid receptor)?
**A.** > 10 µM

**Q.** What about the Ki (Histamine H1 receptor) of the same molecule?
**A.** 1.26 µM

**Q.** And the Ki (D(2) dopamine receptor)?
**A.** > 10 µM

**Q.** What about the Ki [17] of the same molecule?
**A.** > 10 µM

**Q.** And the Ki [18]?
**A.** > 10 µM

**Q.** And the Ki (D(3) dopamine receptor)?
**A.** > 10 µM

**Q.** What about the Ki (Histamine H3 receptor) of the same molecule?
**A.** > 10 µM

**Q.** And the Ki [19]?
**A.** > 10 µM

**Q.** What about the Ki (Histamine H4 receptor) of the same molecule?
**A.** > 10 µM

**Q.** What about the logD [2] of the same molecule?
**A.** 2.2

**Q.** And the Ki [20]?
**A.** > 10 µM

**Q.** What about the Ki (Histamine H2 receptor) of the same molecule?
**A.** 3.16 µM

**Q.** What about the Ki [21] of the same molecule?
**A.** > 10 µM

**Q.** And the Ki [22]?
**A.** > 10 µM

**Q.** And the Ki [23]?
**A.** > 10 µM

**Q.** What about the Ki (D(1B) dopamine receptor) of the same molecule?
**A.** > 10 µM

**Q.** And the Ki [3]?
**A.** 107 pM

**Q.** And the Ki [24]?
**A.** > 10 µM

**Q.** What about the Ki [25] of the same molecule?
**A.** 2.51 µM

**Q.** And the Ki [26]?
**A.** 3.16 µM

**Q.** And the Ki [27]?
**A.** > 10 µM

**Q.** What about the Ki [28] of the same molecule?
**A.** 2.51 µM

**Q.** And the Ki [29]?
**A.** 6.31 µM

**Q.** And the Ki [30]?
**A.** > 10 µM

**Q.** And the Ki [31]?
**A.** 0.316 µM

**Q.** What about the Ki (D(1A) dopamine receptor) of the same molecule?
**A.** > 10 µM

**Q.** And the Ki [32]?
**A.** > 10 µM

**Q.** What about the Ki [33] of the same molecule?
**A.** > 10 µM

**Q.** And the Ki [34]?
**A.** 1.26 µM

**Q.** And the Ki [35]?
**A.** > 10 µM

**Q.** And the Ki [36]?
**A.** > 10 µM

**Q.** And the Ki [37]?
**A.** > 10 µM

**Q.** What about the Ki [38] of the same molecule?
**A.** > 10 µM

**Q.** For O=C(O)CCCN1CCC(COC(=O)c2c[nH]c3ccccc23)CC1, which pKb [1] is on record?
**A.** 8.16

**Q.** What about the Ki [4] of the same molecule?
**A.** 0.000813 µM

**Q.** Which pKb [1] does the source give for CCOP(=O)(CCN1CCC(CNC(=O)c2c3n(c4ccccc24)CCCO3)CC1)OCC here?
**A.** 8.64

**Q.** What about the Ki [3] of the same molecule?
**A.** 1260 pM
